Eight compounds from ChEMBL document CHEMBL3351239, “Polyketide glycosides from Bionectria ochroleuca inhibit Candida albicans biofilm formation” (J Nat Prod, 2014) can be followed below.

Broadly, the MIC80 is an inhibitory concentration at the 80% level, which refers to growth in some studies and to a panel of isolates in others. Broadly, the IC50 is the concentration that inhibits the measured activity by half.

Values after ≈ are worked out from the molar mass of the structure shown.

The test system of assay [1] is Candida albicans. Nature of the assay: Potentiation of amphotericin B-induced antimicrobial effect against Candida albicans SC5314 incubated for 48 hrs by XTT assay. In kind it is functional. The method in brief: (§1)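 Checkerboard assay: C. albicans seeded in 96-well format with test compound alone or combined with amphotericin B, in RPMI-1640 plus MOPS, for 48 h at 37 °C. Viability was read by XTT, with MIC = lowest concentration giving ≥80% metabolic reduction. FIC = MIC in combination / MIC alone for each agent; FICI = FICA + FICB.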
(In general: Tetrazolium assays rely on reduction of a dye to a coloured formazan, in cell work by metabolically active cells.)

For assay [2], the system named is Candida albicans. Nature of the assay: Antimicrobial activity against Candida albicans SC5314 in presence of amphotericin B incubated for 48 hrs by XTT assay. It counts as functional. The settings on record: SC5314, 48 h. The method in brief: as §1
Assay [3] concerns Candida albicans. As to the kind of experiment: Growth inhibition of Candida albicans SC5314 assessed as reduction in reduction in metabolic activity incubated for 48 hrs by XTT assay. It counts as organism-based. The settings on record: SC5314, 48 h. The method in brief:
(§2)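 SC5314 grown overnight at 37 °C in BHI, washed in PBS and resuspended in RPMI-1640 with 0.17 M MOPS at pH 7.0. Cells at 2.5 × 10^3 cells/mL were exposed to serial dilutions from 20 mM DMSO stocks (final DMSO ≤1% v/v) for 48 h at 37 °C. Viability was read by XTT (0.1 mg/mL, 1 h, A492). MIC = lowest concentration giving ≥80% drop in metabolic activity, per CLSI M27-A3.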

In assay [4] the test system is Candida albicans. As to the kind of experiment: Potentiation of amphotericin B-induced antimicrobial effect against Candida albicans SC5314 assessed as ratio of MIC for compound plus amphotericin B to MIC for amphotericin B alone incubated for 48 hrs by XTT assay. It counts as functional. The method in brief: as §1
Assay [5] relates to Candida albicans. Nature of the assay: Inhibition of biofilm formation of Candida albicans SC5314 incubated for 48 hrs by XTT assay. The settings on record: SC5314, 48 h. In kind it is functional, organism-based. The method in brief: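 SC5314 pregrown in BHI overnight at 37 °C, washed, and seeded at 2.5 × 10^3 cells/mL in RPMI-1640/MOPS pH 7.0 with diluted compounds (DMSO ≤1% v/v final) for 48 h at 37 °C. Nonadherent cells were removed by two PBS washes and fresh medium added. Biofilm was quantified by XTT at A492. IC50 = concentration at 50% of maximal biofilm formation. Triplicate wells, three separate occasions.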

Assay [6] concerns Candida albicans. As to the kind of experiment: Antimicrobial activity against Candida albicans SC5314 incubated for 48 hrs by XTT assay. In kind it is functional. The settings on record: SC5314, 48 h. The method in brief:
as §2

The test system of assay [7] is Candida albicans. Nature of the assay: Potentiation of amphotericin B-induced antimicrobial effect against Candida albicans SC5314 assessed as ratio of MIC for compound plus amphotericin B to MIC for compound alone incubated for 48 hrs by XTT assay. It counts as functional. The method in brief: as §1

With `CC[C@H](C)C[C@H](C)C[C@H](C)[C@@H](O[C@@H]1O[C@H](CO)[C@@H](O)[C@H](O)[C@@H]1O)[C@@H](C)/C=C(\C)[C@@H](O)[C@@H](C)/C=C(\C)[C@@H](O)[C@@H](C)/C=C(\C)C(=O)OC[C@@H](O)[C@@H](O)[C@H](O)[C@H](O)CO`, in the assay on Candida albicans [1], the “fractional inhibitory concentration index (FICI)” value is listed as below 0.3. In addition, the results for the MIC80 in the assay on Candida albicans [2] and against Candida albicans [6] were 5 µM and above 100 µM, respectively. Moreover, the half-maximal inhibitory concentration (IC50) in the assay with Candida albicans [3] is above 100 µM; with Candida albicans [5] it was 1.1 µM. The Ratio in the assay on Candida albicans [4] is listed as 0.25; in the assay on Candida albicans [7], below 0.05.

In the case of `CC[C@H](C)C[C@H](C)C[C@H](C)[C@@H](O[C@@H]1O[C@H](CO)[C@@H](O)[C@H](O)[C@@H]1O)[C@@H](C)/C=C(\C)[C@@H](O)[C@@H](C)/C=C(\C)[C@@H](O)[C@@H](C)/C=C(\C)C(=O)OC[C@@H](O)[C@@H](O)[C@H](O)CO`, the “fractional inhibitory concentration index (FICI)” value in the assay on Candida albicans [1] is given as below 0.26. The MIC80 was 1.25 µM in the assay on Candida albicans [2] and above 100 µM in the assay with Candida albicans [6]. Further, the values for the 50% inhibitory concentration (IC50) in the assay with Candida albicans [3] and in the assay with Candida albicans [5] were above 100 µM and 1.5 µM, respectively. Also, the Ratio is recorded as 0.25 with Candida albicans [4] and below 0.01 in the assay with Candida albicans [7].

`CC[C@H](C)C[C@H](C)C[C@H](C)[C@@H](O[C@@H]1O[C@H](COC(C)=O)[C@@H](O)[C@H](O)[C@@H]1O)[C@@H](C)/C=C(\C)[C@@H](O)[C@@H](C)/C=C(\C)[C@@H](O)[C@@H](C)/C=C(\C)C(=O)OC[C@@H](O)[C@@H](O)[C@H](O)[C@H](O)CO`: the “fractional inhibitory concentration index (FICI)” value with Candida albicans [1] was 0.28. Besides, the MIC80 was determined as 1.25 µM in the assay with Candida albicans [2] and 50 µM (≈ 42.5 µg/mL) against Candida albicans [6]. Moreover, the figures for the IC50 in the assay on Candida albicans [3] and with Candida albicans [5] were 36.3 µM and 1.5 µM, respectively. Moreover, the Ratio is on record as 0.25 in the assay on Candida albicans [4] and 0.03 in the assay on Candida albicans [7].

As to `CC[C@H](C)C[C@H](C)C[C@H](C)[C@@H](O[C@@H]1O[C@H](COC(C)=O)[C@@H](O)[C@H](O)[C@@H]1O)[C@@H](C)/C=C(\C)[C@@H](O)[C@@H](C)/C=C(\C)[C@@H](O)[C@@H](C)/C=C(\C)C(=O)OC[C@@H](O)[C@@H](O)[C@H](O)CO`, in the assay with Candida albicans [1], the “fractional inhibitory concentration index (FICI)” value was 0.28. The MIC80 with Candida albicans [2] was 1.25 µM; in the assay with Candida albicans [6], 50 µM (≈ 41 µg/mL). In addition, the IC50 with Candida albicans [3] was determined as 41 µM; in the assay with Candida albicans [5], 1.2 µM. Besides, the results for the Ratio with Candida albicans [4] and in the assay with Candida albicans [7] were 0.25 and 0.03, respectively.

Turning to `CCC(C)CC(C)CC(C)C(O[C@@H]1O[C@H](CO)[C@@H](O)[C@H](O)[C@@H]1O)C(C)/C=C(\C)C(O)C(C)/C=C(\C)C(O)C(C)C(=O)O` (stereo partly specified), the “fractional inhibitory concentration index (FICI)” value in the assay with Candida albicans [1] was below 0.3. Further, the figures for the MIC80 in the assay with Candida albicans [2] and against Candida albicans [6] were 5 µM and above 100 µM, respectively. Also, the IC50 was above 100 µM with Candida albicans [3] and 5 µM in the assay on Candida albicans [5]. Besides, the Ratio is on record as 0.25 in the assay with Candida albicans [4] and below 0.05 in the assay on Candida albicans [7].

`CC[C@H](C)C[C@H](C)C[C@H](C)[C@@H](O[C@@H]1O[C@H](COC(C)=O)[C@@H](O)[C@H](O)[C@@H]1O)[C@@H](C)/C=C(\C)[C@@H](O)[C@@H](C)/C=C(\C)[C@@H](O)[C@@H](C)/C=C(\C)[C@@H](O)[C@@H](C)C(=O)OC[C@@H](O)[C@@H](O)[C@H](O)[C@H](O)CO`: in the assay with Candida albicans [1], the “fractional inhibitory concentration index (FICI)” value is given as 0.28. In addition, the MIC80 with Candida albicans [2] came to 1.25 µM; against Candida albicans [6], 50 µM (≈ 45.4 µg/mL). For the same compound, the concentration for half-maximal inhibition (IC50) came to 24.1 µM in the assay with Candida albicans [3] and 1.5 µM in the assay on Candida albicans [5]. Besides, the Ratio in the assay on Candida albicans [4] is 0.25; in the assay on Candida albicans [7], 0.03.

In the case of `CC[C@H](C)C[C@H](C)C[C@H](C)[C@@H](O[C@@H]1O[C@H](CO)[C@@H](O)[C@H](O)[C@@H]1O)[C@@H](C)/C=C(\C)[C@@H](O)[C@@H](C)/C=C(\C)[C@@H](O)[C@@H](C)/C=C(\C)[C@@H](O)[C@@H](C)C(=O)O`, in the assay with Candida albicans [1], the “fractional inhibitory concentration index (FICI)” value is recorded as below 0.3. In addition, the MIC80 with Candida albicans [2] is 5 µM; in the assay with Candida albicans [6] it was above 100 µM. The figures for the IC50 in the assay on Candida albicans [3] and in the assay on Candida albicans [5] were above 100 µM and 2.4 µM, respectively. For the same compound, the figures for the Ratio in the assay on Candida albicans [4] and in the assay on Candida albicans [7] were 0.25 and below 0.05, respectively.

Turning to `CCCCCC#CCC#CCC#CCC#CCCCC(=O)O`, the IC50 in the assay with Candida albicans [3] is above 100 µM; in the assay with Candida albicans [5], 3.4 µM.
